From ChEMBL document CHEMBL1152633, “Synthesis and biological evaluation of flavan-3-ol derivatives as positive modulators of GABAA receptors” (Bioorg Med Chem, 2009) come the findings set out here.

Where only a bound is given, the exact number is not on record here.

For experiment [1], the target named is T1, GABA-A receptor; alpha-1/beta-2/gamma-2 (Homo sapiens) (UniProt P14867+P47870+P18507). Nature of the experiment: Modulatory activity at human GABAA alpha-1-beta-2-gamma-2L receptor expressed in Xenopus laevis oocytes assessed as potentiation of GABA EC5-induced currents at 30 uM by two-electrode voltage clamp assay. The class given is cell-based. Conditions: Oocyte. An outline of the steps:
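Stage V–VI oocytes were injected with 2–3 ng cRNA (α:β:γ 1:1:2) and kept 3–4 days at 16 °C in ND96 with pyruvate, theophylline and gentamycin. Two-electrode voltage clamp was run in ND96 at pH 7.5 with 3 M KCl electrodes. Test drug was co-applied with GABA EC5, with a 5–10 min washout between applications. Currents were normalised to a reference modulator at the same concentration on the same cell (n ≤ 5).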
A general note: In two-electrode clamp one electrode senses voltage and the other passes current.

For experiment [2], the target named is T2, GABA-A receptor; alpha-1/beta-2/gamma-2 (Homo sapiens, UniProt P14867+P18507+P47870).
T2 sequence (P14867 whole entry): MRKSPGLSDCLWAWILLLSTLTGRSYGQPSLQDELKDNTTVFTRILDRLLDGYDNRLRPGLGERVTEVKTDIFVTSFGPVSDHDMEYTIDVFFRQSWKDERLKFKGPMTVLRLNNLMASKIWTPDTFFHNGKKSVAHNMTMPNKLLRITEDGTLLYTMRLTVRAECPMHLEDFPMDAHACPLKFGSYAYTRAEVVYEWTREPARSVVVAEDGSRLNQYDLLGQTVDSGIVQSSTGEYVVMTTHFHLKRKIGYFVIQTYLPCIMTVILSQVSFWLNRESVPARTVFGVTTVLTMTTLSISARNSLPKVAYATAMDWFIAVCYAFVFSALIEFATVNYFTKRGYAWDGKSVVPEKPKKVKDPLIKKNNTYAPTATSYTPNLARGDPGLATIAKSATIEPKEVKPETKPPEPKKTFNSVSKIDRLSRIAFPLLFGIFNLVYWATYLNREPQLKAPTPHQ
T2 sequence (P47870 whole entry): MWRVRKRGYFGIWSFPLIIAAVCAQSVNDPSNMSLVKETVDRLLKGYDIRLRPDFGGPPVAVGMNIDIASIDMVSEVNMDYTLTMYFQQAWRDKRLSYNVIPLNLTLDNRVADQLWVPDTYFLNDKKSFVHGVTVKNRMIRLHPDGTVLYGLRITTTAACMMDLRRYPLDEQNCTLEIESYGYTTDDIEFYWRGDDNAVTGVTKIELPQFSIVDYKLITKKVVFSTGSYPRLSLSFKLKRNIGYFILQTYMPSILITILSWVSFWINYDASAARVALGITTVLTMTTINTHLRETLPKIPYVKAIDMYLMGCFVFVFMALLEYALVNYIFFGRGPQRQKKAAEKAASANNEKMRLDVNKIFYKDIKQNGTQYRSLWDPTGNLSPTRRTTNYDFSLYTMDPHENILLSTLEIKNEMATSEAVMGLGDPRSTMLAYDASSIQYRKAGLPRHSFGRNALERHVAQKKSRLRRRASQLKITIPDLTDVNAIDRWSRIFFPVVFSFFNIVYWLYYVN
T2 sequence (P18507 whole entry): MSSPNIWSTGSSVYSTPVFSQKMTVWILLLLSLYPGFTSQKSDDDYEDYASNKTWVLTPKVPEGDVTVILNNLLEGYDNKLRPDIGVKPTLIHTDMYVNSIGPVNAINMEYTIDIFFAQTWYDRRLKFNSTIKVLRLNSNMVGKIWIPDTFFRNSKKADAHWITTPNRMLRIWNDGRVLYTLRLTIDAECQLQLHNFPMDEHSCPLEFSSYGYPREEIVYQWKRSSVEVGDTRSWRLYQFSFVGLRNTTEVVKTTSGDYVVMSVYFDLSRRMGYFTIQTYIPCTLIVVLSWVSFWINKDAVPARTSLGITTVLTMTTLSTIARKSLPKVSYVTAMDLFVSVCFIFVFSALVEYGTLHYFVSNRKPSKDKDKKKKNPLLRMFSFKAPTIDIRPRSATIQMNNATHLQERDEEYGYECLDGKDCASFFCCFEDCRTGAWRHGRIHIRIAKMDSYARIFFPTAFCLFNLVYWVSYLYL
Nature of the experiment: Modulatory activity at human GABAA alpha-1-beta-2-gamma-2L receptor expressed in Xenopus laevis oocytes assessed as potentiation of GABA EC5-induced currents by two-electrode voltage clamp assay. The class given is cell-based, Oocyte. An outline of the steps:
(§1)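 Oocytes were injected with cRNA (α:β:γ 1:1:2) and incubated 3–4 days at 16 °C in ND96. TEVC was run in ND96 at pH 7.5, co-applying the drug at a range of concentrations with GABA EC5, with a 5–10 min washout between applications. Potentiation = (Idrug − IGABA) × 100/IGABA. Data are mean ± SEM, n ≥ 8, from at least two oocyte batches.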

Experiment [3] concerns the target T1, GABA-A receptor; alpha-1/beta-2/gamma-2 (Homo sapiens). Kind of experiment: Modulatory activity at human GABAA alpha-1-beta-2-gamma-2L receptor expressed in Xenopus laevis oocytes assessed as potentiation of GABA EC5-induced currents at 50 uM by two-electrode voltage clamp assay relative to untreated control. Type of experiment: cell-based. Particulars: Oocyte. A digest of the protocol:
as §1

Experiment [4] shares this target. Kind of experiment: Modulatory activity at human GABAA alpha-1-beta-2-gamma-2L receptor expressed in Xenopus laevis oocytes assessed as potentiation of GABA EC5-induced currents at 30 uM by two-electrode voltage clamp assay relative to untreated control. The class given is cell-based. Conditions: Oocyte. A digest of the protocol: as §1

Turning to `COc1ccc([C@H]2Oc3cc(OCc4ccccc4)ccc3C[C@H]2OC(C)=O)cc1`, the Activity in experiment [1] is under 50%.

In the case of `COc1ccc([C@H]2Oc3cc(OCc4ccccc4)ccc3C[C@@H]2OC(C)=O)cc1OC`, in experiment [1], the Activity was under 50%.

Take `COc1ccc([C@@H]2Oc3cc(OCc4ccccc4)ccc3C[C@H]2OC(C)=O)cc1OC`: the Activity in experiment [1] was under 50%.

On to `COc1ccc([C@@H]2Oc3ccccc3C[C@H]2O)cc1`, for which the Activity in experiment [1] is under 50%.

Take `COc1ccc([C@@H]2Oc3ccc(C)cc3C[C@H]2OC(C)=O)cc1OC`: the Activity in experiment [1] is over 50%.

In the case of `CC(=O)O[C@H]1Cc2ccccc2O[C@@H]1c1ccc(OCc2ccccc2)cc1`, in experiment [1], the Activity was under 50%.

Consider `COc1ccc([C@H]2Oc3ccc(OC)cc3C[C@H]2OC(C)=O)cc1`, for which the Activity in experiment [1] is under 50%.

Consider `COc1ccc([C@@H]2Oc3ccccc3C[C@@H]2OC(C)=O)cc1`, for which the Activity in experiment [1] is under 50%.

In the case of `COc1ccc([C@@H]2Oc3ccccc3C[C@@H]2OC(C)=O)cc1OC`, the Activity in experiment [1] is under 50%.

As to `COc1ccc([C@H]2Oc3cc(O)ccc3C[C@@H]2OC(C)=O)cc1OC`, the Activity in experiment [1] was under 50%.

As a reminder, the EC50 is the concentration at which the effect is half-maximal. For `COc1ccc([C@@H]2Oc3ccccc3C[C@H]2OC(C)=O)cc1`, in experiment [1], the Activity amounted to 700%. For the same compound, the EC50 in experiment [2] was 13.7 µM. Besides, the fold change (FC) in experiment [3] came to 8.5.

On to `COc1cc([C@@H]2Oc3ccccc3C[C@H]2OC(C)=O)cc(Br)c1OC`, for which, in experiment [1], the Activity is over 50%.

With `COc1ccc([C@@H]2Oc3ccc(OC)cc3C[C@H]2OC(C)=O)cc1`, the Activity in experiment [1] was over 50%. Besides, the EC50 in experiment [2] was 15 µM.

Take `COc1ccc([C@H]2Oc3ccccc3C[C@@H]2OC(C)=O)cc1`: the Activity in experiment [1] is over 50%.

On to `CC(=O)O[C@H]1Cc2ccccc2O[C@@H]1c1ccc(O)cc1`, for which the Activity in experiment [1] is under 50%.

For the compound `COc1ccc([C@@H]2Oc3cc(O)ccc3C[C@@H]2OC(C)=O)cc1`, the Activity in experiment [1] is under 50%.

`CC(=O)O[C@H]1Cc2ccccc2O[C@H]1c1ccc(O)cc1`: the Activity in experiment [1] is under 50%.

Turning to `CC(=O)O[C@H]1Cc2ccccc2O[C@@H]1c1ccc2c(c1)OCO2`, the Activity in experiment [1] was over 50%.

As for `COc1ccc([C@H]2Oc3ccccc3C[C@H]2OC(C)=O)cc1`, the Activity in experiment [1] was under 50%.

As to `COc1ccc([C@@H]2Oc3ccccc3C[C@H]2OC(C)=O)cc1OC`, the Activity in experiment [1] is over 50%. Besides, in experiment [2], the EC50 is 6.68 µM. For the same compound, in experiment [4], the fold change (FC) was found to be 14.7.

As to `COc1ccc([C@@H]2Oc3cc(OCc4ccccc4)ccc3C[C@H]2OC(C)=O)cc1`, in experiment [1], the Activity was under 50%.

As for `COc1ccc([C@H]2Oc3ccccc3C[C@@H]2OC(C)=O)cc1OC`, the Activity in experiment [1] is over 50%.

In the case of `CC(=O)O[C@H]1Cc2ccccc2O[C@H]1c1ccc(OCc2ccccc2)cc1`, the Activity in experiment [1] was under 50%.

Turning to `COc1ccc([C@H]2Oc3ccc(C)cc3C[C@@H]2OC(C)=O)cc1OC`, the Activity in experiment [1] was under 50%.

With `COc1ccc([C@@H]2Oc3cc(O)ccc3C[C@H]2OC(C)=O)cc1`, the Activity in experiment [1] is over 50%. In addition, in experiment [3], the fold change (FC) is 10.5.

For `COc1ccc([C@H]2Oc3ccccc3C[C@H]2O)cc1`, the Activity in experiment [1] was under 50%.

Regarding `CC(=O)O[C@@H]1Cc2ccccc2O[C@H]1c1ccc2c(c1)OCO2`, the Activity in experiment [1] is over 50%.

`COc1ccc([C@@H]2Oc3cc(O)ccc3C[C@H]2OC(C)=O)cc1OC`: the Activity in experiment [1] is over 50%. Besides, the EC50 in experiment [2] stood at 12.1 µM. Moreover, the fold change (FC) in experiment [4] worked out at 12.
